Test results taken from ChEMBL document CHEMBL2331221, “Potent elastase inhibitors from cyanobacteria: structural basis and mechanisms mediating cytoprotective and anti-inflammatory effects in bronchial epithelial cells” (J Med Chem, 2013).
The source made the active and inactive calls. The calls are words filed in the database; no cut-off is given here.

Tests used:
[1] = biological target: Disintegrin and metalloproteinase domain-containing protein 10 (Homo sapiens) (UniProt O14672); assay: Inhibition of ADAM10 (unknown origin) using MCA-PLAQAV-Dpa-RSSSR-[…] substrate assessed as residual activity at 10 uM incubated for 15 mins prior to substrate addition measured for 2 hrs
Procedure, shortened: (§1)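 Protease panel screen: enzyme and test inhibitor preincubated 15 min in the enzyme's reaction buffer, then substrate added. Reaction followed for 2 h, and activity was taken from the initial linear portion of the progress-curve slope. Enzyme, substrate, buffer and detection conditions for each target are given only in the paper's supporting table.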

[2] = biological target: Angiotensin-converting enzyme (Homo sapiens) (UniProt P12821); assay: Inhibition of ACE1 (unknown origin) using MCA-RPPGFSAFK(Dnp) substrate assessed as residual activity at 10 uM incubated for 15 mins prior to substrate addition measured for 2 hrs; procedure, shortened: as §1
[3] = Inhibition of Hepatitis C virus NS3/4A protease using Anaspec EnzoLyte substrate incubated for 15 mins prior to substrate addition measured for 2 hrs; set-up: species or system Hepacivirus hominis; procedure, shortened: as §1
[4] = biological target: Beta-secretase 1 (Homo sapiens) (UniProt P56817); assay: Inhibition of BACE1 (unknown origin) using MCA-SEVNLDAEFRK(Dnp)-RR-NH2 substrate assessed as residual activity at 10 uM incubated for 15 mins prior to substrate addition measured for 2 hrs; procedure, shortened: as §1
[5] = biological target: Cathepsin B (Homo sapiens) (UniProt P07858); assay: Inhibition of Cathepsin B (unknown origin) using Z-FR-AMC substrate assessed as residual activity at 10 uM incubated for 15 mins prior to substrate addition measured for 2 hrs; procedure, shortened: as §1
[6] = biological target: Dipeptidyl peptidase 9 (Homo sapiens) (UniProt Q86TI2); assay: Inhibition of DPP9 (unknown origin) using H-GP-AMC substrate assessed as residual activity at 10 uM incubated for 15 mins prior to substrate addition measured for 2 hrs; procedure, shortened: as §1
Coagulation factor XI = Coagulation factor XI (Homo sapiens, UniProt P03951); assay: Inhibition of Factor-11a (unknown origin) using (Boc-Glu(OBzl)-Ala-Arg)-MCA substrate incubated for 15 mins prior to substrate addition measured for 2 hrs; procedure, shortened: as §1
[7] = biological target: Cathepsin G (Homo sapiens) (UniProt P08311); assay: Inhibition of Cathepsin G (unknown origin) using Suc-AAPF-AMC substrate assessed as residual activity at 10 uM incubated for 15 mins prior to substrate addition measured for 2 hrs; procedure, shortened: as §1
[8] = biological target: Tryptase beta-2 (Homo sapiens) (UniProt P20231); assay: Inhibition of Tryptase beta2 (unknown origin) using Z-GPR-AMC substrate assessed as residual activity at 10 uM incubated for 15 mins prior to substrate addition measured for 2 hrs
[9] = biological target: Coagulation factor VII (Homo sapiens) (UniProt P08709); assay: Inhibition of Factor-7a (unknown origin) using Z-VVR-AMC substrate assessed as residual activity at 10 uM incubated for 15 mins prior to substrate addition measured for 2 hrs; procedure, shortened: as §1
Trypsin = Trypsin (Homo sapiens, UniProt P07477+P07478+P35030); assay: Inhibition of Trypsin (unknown origin) using H-D-CHA -Ala-Arg-AMC.2AcOH substrate incubated for 15 mins prior to substrate addition measured for 2 hrs; format: protein assay
Procedure, shortened: (§2)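 Protease panel screen: enzyme and inhibitor preincubated 15 min in reaction buffer, then substrate added; reaction followed for 2 h and the initial linear part of the progress curve used for activity. Enzyme, substrate, buffer and detection details are given only in a supporting table.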

Hepacivirus hominis = assay: Inhibition of Hepatitis C virus NS3/4A protease using Anaspec EnzoLyte substrate assessed as residual activity at 10 uM incubated for 15 mins prior to substrate addition measured for 2 hrs; procedure, shortened: as §1
[10] = biological target: Cathepsin K (Homo sapiens) (UniProt P43235); assay: Inhibition of Cathepsin K (unknown origin) using Z-GPR-AMC substrate assessed as residual activity at 10 uM incubated for 15 mins prior to substrate addition measured for 2 hrs; procedure, shortened: as §1
[11] = biological target: 72 kDa type IV collagenase (Homo sapiens) (UniProt P08253); assay: Inhibition of MMP2 (unknown origin) using (5-FAM/QXLTM) FRET peptide substrate assessed as residual activity at 10 uM incubated for 15 mins prior to substrate addition measured for 2 hrs; procedure, shortened: as §1
Chymase = Chymase (Homo sapiens, UniProt P23946); assay: Inhibition of Chymase (unknown origin) using Suc-AAPF-AMC substrate incubated for 15 mins prior to substrate addition measured for 2 hrs; procedure, shortened: as §1
[12] = Inhibition of Proteinase K (unknown origin) using H-D-CHA -Ala-Arg-AMC.2AcOH substrate incubated for 15 mins prior to substrate addition measured for 2 hrs; set-up: species or system Homo sapiens; procedure, shortened: as §2
Homo sapiens = species on record: Homo sapiens; assay: Inhibition of human pancreatic chymotrypsin assessed as proteolysis using N-succinyl-Ala-Ala-Pro-Phe-p-nitroanilide substrate incubated at 10 uM for 30 mins prior to substrate addition; set-up: scale not given: the % may be the effect or the level left
Procedure, shortened: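 Pancreatic chymotrypsin, bovine at 100 μg/mL or human at 50 μg/mL; reaction buffer, enzyme and inhibitor (DMSO) incubated 30 min at room temperature, then substrate added (bovine: N-succinyl-Gly-Gly-Phe-pNA; human: N-succinyl-Ala-Ala-Pro-Phe-pNA). Absorbance read at 405 nm; activity from reaction slope relative to solvent control.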

Kallikrein-5 = Kallikrein-5 (Homo sapiens, UniProt Q9Y337); assay: Inhibition of Kallikrein-5 (unknown origin) using Z-VVR-AMC substrate incubated for 15 mins prior to substrate addition measured for 2 hrs; procedure, shortened: as §1
[13] = biological target: Kallikrein-8 (Homo sapiens) (UniProt O60259); assay: Inhibition of Kallikrein-8 (unknown origin) using VPR-AMC substrate assessed as residual activity at 10 uM incubated for 15 mins prior to substrate addition measured for 2 hrs; procedure, shortened: as §1
[14] = Inhibition of human pancreatic chymotrypsin assessed as proteolysis using N-succinyl-Ala-Ala-Pro-Phe-p-nitroanilide substrate incubated for 30 mins prior to substrate addition
[15] = biological target: T1, Neutrophil elastase (Homo sapiens) (UniProt P08246); settings: 10 uM
T1 sequence (whole entry): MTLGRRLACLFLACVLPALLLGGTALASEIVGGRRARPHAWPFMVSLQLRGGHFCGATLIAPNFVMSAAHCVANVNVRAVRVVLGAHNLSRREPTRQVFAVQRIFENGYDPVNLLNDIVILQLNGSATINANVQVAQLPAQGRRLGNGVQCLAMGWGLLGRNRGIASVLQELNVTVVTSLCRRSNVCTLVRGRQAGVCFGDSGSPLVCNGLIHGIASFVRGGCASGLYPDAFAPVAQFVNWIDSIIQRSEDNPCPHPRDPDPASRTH

[16] = biological target: Stromelysin-2 (Homo sapiens) (UniProt P09238); assay: Inhibition of MMP10 (unknown origin) using (5-FAM/QXLTM) FRET peptide substrate assessed as residual activity at 10 uM incubated for 15 mins prior to substrate addition measured for 2 hrs; procedure, shortened: as §1
[17] = biological target: Dipeptidyl peptidase 8 (Homo sapiens) (UniProt Q6V1X1); assay: Inhibition of DPP8 (unknown origin) using H-GP-AMC substrate assessed as residual activity at 10 uM incubated for 15 mins prior to substrate addition measured for 2 hrs; procedure, shortened: as §1
[18] = biological target: T1, Neutrophil elastase (Homo sapiens); settings: 10 uM; remark: listed apart in the source

Coagulation factor XI, sequence (P03951 19-387 limits assumed): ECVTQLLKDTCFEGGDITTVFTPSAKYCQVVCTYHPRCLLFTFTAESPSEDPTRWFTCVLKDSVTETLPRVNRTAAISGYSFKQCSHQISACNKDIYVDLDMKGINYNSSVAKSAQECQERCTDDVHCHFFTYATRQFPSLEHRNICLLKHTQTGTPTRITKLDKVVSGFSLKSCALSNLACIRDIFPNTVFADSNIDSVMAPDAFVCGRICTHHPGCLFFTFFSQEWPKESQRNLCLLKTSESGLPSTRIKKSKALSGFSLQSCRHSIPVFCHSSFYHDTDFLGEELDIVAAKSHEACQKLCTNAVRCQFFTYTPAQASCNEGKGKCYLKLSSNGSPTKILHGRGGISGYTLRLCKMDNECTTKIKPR
Coagulation factor XI, sequence (P03951 388-625 limits assumed): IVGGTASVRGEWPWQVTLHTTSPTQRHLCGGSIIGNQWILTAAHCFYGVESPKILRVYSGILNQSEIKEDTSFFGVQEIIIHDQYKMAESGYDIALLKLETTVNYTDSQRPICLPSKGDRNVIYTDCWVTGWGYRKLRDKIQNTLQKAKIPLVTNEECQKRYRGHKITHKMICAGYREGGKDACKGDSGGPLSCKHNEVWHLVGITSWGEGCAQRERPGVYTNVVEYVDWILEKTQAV
72 kDa type IV collagenase (Homo sapiens), sequence (P08253 110-660 limits assumed): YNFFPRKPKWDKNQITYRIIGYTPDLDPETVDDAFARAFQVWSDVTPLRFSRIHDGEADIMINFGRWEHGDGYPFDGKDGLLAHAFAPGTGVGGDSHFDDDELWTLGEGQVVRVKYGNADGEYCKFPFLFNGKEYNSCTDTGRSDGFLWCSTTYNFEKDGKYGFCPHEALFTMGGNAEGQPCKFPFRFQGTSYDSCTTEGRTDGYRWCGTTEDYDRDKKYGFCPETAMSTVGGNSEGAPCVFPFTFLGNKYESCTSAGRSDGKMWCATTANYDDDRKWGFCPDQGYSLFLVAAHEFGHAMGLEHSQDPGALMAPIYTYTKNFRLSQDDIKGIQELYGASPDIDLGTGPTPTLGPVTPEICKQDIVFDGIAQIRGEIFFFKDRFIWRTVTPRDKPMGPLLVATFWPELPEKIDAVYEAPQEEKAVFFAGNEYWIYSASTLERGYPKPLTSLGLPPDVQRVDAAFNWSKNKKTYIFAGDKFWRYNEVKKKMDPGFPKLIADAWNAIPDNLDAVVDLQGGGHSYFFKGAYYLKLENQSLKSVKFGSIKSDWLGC
Kallikrein-8 (Homo sapiens), sequence (O60259 whole entry): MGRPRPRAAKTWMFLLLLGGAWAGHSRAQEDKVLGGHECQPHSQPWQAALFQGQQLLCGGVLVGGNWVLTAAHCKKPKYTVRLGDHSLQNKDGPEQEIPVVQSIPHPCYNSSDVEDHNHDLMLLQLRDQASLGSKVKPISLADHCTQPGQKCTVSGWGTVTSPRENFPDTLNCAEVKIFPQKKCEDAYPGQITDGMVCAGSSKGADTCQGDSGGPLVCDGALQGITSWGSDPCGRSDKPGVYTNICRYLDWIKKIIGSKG
Tryptase beta-2 (Homo sapiens), sequence (P20231 whole entry, looked up): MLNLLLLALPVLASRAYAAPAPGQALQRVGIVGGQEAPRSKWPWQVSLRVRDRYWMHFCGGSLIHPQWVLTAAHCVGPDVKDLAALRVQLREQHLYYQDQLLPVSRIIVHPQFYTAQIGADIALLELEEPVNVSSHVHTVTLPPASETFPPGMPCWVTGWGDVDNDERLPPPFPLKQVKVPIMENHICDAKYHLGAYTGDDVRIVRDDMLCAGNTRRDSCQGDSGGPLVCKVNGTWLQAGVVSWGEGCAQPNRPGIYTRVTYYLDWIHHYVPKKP
Stromelysin-2 (Homo sapiens), sequence (P09238 99-476 limits assumed): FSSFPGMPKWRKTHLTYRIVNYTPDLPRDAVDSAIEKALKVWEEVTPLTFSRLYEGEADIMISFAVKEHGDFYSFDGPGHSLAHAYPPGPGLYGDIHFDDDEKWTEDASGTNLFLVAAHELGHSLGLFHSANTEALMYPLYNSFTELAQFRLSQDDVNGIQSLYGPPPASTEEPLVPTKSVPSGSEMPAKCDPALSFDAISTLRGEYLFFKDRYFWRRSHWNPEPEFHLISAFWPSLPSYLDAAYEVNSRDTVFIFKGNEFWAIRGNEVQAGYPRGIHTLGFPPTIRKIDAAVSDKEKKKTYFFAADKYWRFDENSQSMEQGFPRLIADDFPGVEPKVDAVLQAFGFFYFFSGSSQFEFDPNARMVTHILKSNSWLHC
Chymase, sequence (P23946 whole entry): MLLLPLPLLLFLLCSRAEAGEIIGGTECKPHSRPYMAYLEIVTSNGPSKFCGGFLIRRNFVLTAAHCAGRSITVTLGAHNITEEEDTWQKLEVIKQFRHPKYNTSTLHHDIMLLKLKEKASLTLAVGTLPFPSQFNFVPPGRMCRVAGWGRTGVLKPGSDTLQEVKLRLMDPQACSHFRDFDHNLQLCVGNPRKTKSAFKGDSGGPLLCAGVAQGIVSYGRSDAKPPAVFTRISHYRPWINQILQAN
Kallikrein-5, sequence (Q9Y337 whole entry): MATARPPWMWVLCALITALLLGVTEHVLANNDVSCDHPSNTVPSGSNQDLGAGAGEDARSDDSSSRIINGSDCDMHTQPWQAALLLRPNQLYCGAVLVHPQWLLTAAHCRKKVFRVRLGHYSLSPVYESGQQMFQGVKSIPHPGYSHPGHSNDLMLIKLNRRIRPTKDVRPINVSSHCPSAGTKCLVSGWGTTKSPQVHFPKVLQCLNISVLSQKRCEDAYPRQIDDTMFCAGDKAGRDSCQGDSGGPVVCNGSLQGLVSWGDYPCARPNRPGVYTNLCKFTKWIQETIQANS
Coagulation factor VII (Homo sapiens), sequence (P08709 61-212 limits assumed): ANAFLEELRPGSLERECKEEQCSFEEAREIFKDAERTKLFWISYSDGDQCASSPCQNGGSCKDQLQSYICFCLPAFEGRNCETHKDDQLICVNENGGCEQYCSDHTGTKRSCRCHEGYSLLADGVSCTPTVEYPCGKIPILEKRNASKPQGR
Coagulation factor VII (Homo sapiens), sequence (P08709 213-466 limits assumed): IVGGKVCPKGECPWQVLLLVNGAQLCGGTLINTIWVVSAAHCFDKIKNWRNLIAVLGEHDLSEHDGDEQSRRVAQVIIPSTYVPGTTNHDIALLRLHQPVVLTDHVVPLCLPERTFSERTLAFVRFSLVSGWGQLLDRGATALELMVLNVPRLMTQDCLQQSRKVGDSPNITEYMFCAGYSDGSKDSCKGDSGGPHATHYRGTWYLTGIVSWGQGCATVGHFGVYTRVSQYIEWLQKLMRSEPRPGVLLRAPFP
Dipeptidyl peptidase 8 (Homo sapiens), sequence (Q6V1X1 whole entry, looked up): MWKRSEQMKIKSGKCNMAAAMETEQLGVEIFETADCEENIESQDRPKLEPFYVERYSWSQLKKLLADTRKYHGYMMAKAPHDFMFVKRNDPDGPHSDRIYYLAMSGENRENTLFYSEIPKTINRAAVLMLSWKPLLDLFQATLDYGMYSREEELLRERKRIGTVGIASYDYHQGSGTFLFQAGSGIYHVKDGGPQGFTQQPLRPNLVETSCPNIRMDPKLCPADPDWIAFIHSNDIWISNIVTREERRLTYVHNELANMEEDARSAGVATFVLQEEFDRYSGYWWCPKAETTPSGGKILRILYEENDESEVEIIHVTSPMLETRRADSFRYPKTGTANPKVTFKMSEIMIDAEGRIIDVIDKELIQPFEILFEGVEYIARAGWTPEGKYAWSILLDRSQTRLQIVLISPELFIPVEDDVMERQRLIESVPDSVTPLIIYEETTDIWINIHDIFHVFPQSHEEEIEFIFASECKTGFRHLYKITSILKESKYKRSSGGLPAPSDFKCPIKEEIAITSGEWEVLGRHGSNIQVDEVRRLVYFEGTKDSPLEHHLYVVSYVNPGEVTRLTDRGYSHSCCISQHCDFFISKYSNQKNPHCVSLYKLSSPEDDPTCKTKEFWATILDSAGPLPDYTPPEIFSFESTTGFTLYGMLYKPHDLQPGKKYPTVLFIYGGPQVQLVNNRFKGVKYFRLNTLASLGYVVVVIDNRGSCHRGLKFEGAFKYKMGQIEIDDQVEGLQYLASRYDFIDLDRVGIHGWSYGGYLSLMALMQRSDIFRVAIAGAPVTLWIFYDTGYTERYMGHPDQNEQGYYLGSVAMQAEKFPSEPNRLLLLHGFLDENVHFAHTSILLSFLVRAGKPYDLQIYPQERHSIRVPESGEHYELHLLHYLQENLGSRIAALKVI
Disintegrin and metalloproteinase domain-containing protein 10 (Homo sapiens), sequence (O14672 whole entry, the tested form may be a part): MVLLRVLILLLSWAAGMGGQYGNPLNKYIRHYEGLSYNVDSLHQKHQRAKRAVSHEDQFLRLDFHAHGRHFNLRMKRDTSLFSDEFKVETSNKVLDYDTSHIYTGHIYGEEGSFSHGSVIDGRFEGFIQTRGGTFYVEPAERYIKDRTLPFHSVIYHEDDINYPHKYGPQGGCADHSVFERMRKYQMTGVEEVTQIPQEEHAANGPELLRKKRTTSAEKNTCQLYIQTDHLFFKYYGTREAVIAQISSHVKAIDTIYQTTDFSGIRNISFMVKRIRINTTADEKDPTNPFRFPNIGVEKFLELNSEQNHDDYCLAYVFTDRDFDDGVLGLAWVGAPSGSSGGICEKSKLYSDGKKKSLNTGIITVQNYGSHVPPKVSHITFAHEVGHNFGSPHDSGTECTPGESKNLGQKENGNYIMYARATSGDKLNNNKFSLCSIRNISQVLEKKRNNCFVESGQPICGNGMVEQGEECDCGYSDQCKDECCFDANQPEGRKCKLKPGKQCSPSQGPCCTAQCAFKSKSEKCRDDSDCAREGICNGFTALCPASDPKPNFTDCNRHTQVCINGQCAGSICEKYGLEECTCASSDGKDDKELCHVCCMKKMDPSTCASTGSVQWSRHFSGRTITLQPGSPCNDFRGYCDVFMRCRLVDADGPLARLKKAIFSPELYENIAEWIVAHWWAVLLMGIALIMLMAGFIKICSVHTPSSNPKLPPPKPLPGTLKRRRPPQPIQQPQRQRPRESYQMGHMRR
Cathepsin G (Homo sapiens), sequence (P08311 whole entry): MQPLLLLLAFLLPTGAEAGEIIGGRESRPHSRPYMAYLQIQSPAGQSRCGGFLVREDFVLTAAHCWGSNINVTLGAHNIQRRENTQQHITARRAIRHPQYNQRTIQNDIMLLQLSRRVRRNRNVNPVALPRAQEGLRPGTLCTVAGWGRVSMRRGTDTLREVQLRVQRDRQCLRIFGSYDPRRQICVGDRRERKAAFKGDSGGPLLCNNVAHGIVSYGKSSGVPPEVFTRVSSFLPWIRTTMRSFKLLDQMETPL

SMILES: C/C=C1\NC(=O)[C@@H](NC(=O)[C@@H](NC(=O)[C@@H](COS(=O)(=O)[O-])OC)C(C)C)[C@@H](C)OC(=O)[C@H]([C@H](C)CC)NC(=O)[C@H](Cc2ccccc2)N(C)C(=O)[C@H](Cc2ccccc2)N2C(=O)[C@H](CC[C@H]2O)NC1=O.[Na+] [Symplostatin 5]
- Activity [1]: 100%
- Activity [2]: 100%
- pIC50 [3]: > 5
- Activity [4]: 100%
- Activity [5]: 100%
- Activity [6]: 100%
- IC50 (Coagulation factor XI): < 10 µM
- Activity [7]: 50%
- Activity [8]: 100%
- Activity [9]: 100%
- pIC50 (Trypsin): > 5
- Activity (Hepacivirus hominis): 100%
- Activity [10]: 100%
- Activity [11]: 100%
- IC50 (Chymase): < 10 µM
- pIC50 [12]: < 5
- Activity (Homo sapiens): 53.4%
- IC50 (Kallikrein-5): < 10 µM
- Activity [13]: 50%
- IC50 [14]: > 10 µM
- inhibition [15]: Active
- Activity [16]: 100%
- Activity [17]: 100%
- inhibition [18]: Active
